These results are taken from ChEMBL document CHEMBL4334465, “SAR Studies on Aromatic Acylhydrazone-Based Inhibitors of Fungal Sphingolipid Synthesis as Next-Generation Antifungal Agents” (J Med Chem, 2019).

The structures appear in SMILES notation. In brackets after ≈: the same amount, converted by molar mass. Activity calls are given as the source filed them. The rule behind the calls is not given here.

The subject of data set [1] is Cryptococcus neoformans. In words: Antifungal activity against Cryptococcus neoformans H99 infected in CBA/J mouse assessed as increase in survival at 1.2 mg/kg, ip. It is filed as functional, organism-based. The following applies: var grubii H99.
Data set [2] concerns Candida parapsilosis. In words: Antifungal activity against Candida parapsilosis assessed as FICI in presence of itraconazole. It is filed as functional. In short, it runs like this: (§1)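 Checkerboard combination scored by fractional inhibitory concentration index. Acylhydrazone serially diluted 16 to 0.015 μg/mL (11 dilutions). Partner drug in seven dilutions: fluconazole 12 to 0.19 μg/mL, amphotericin B 5 to 0.078 μg/mL, caspofungin, itraconazole or voriconazole 8 to 0.007 μg/mL.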

In data set [3] the test system is Candida parapsilosis. The experiment in a line: Antifungal activity against Candida parapsilosis assessed as FICI in presence of voriconazole. The format is functional. In short, it runs like this:
as §1

Data set [4] deals with A549. In words: Cytotoxicity against human A549 cells after 24 to 48 hrs by MTT assay. Conditions: read-out: LD50 (the source's name). The format is functional. The gist of the method:
(§2)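 A549 and HepG2 kept in DMEM with 10% FBS and 1% pen-strep. At passage 7, seeded at 10⁵ cells/well and allowed to adhere 14 h. Compound added at 0.03–128 μg/mL, untreated wells as controls. Incubation 37°C, 5% CO₂ for 24 or 48 h. MTT (5 mg/mL in PBS) added for 4 h, formazan dissolved in DMSO, OD570.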
In general terms: Tetrazolium assays rely on reduction of a dye to a coloured formazan, in cell work by metabolically active cells.

For data set [5], the system named is Cryptococcus neoformans. The experiment in a line: Antifungal activity against Cryptococcus neoformans H99 assessed as FICI in presence of voriconazole. The format is functional, var grubii H99. The gist of the method:
as §1

The subject of data set [6] is [Candida] auris. The experiment in a line: Antifungal activity against Candida auris assessed as FICI in presence of itraconazole. The format is functional, Candidozyma auris. In short, it runs like this: as §1
The subject of data set [7] is Cryptococcus neoformans. In words: Fungicidal activity against Cryptococcus neoformans H99 measured after 24 hrs by time-kill assay. It is filed as functional, var grubii H99. In short, it runs like this: (§3)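 Overnight C. neoformans washed in PBS and resuspended in HEPES-buffered YNB, pH 7.4. 2 × 10⁴ cells exposed to a range of drug concentrations in 10 mL with 0.5% DMSO final, at 37°C, 5% CO₂, shaking at 200 rpm. Aliquots sampled over 96 h, diluted and plated on YPD; CFU counted after 48 h at 30°C.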

Data set [8] deals with Candida parapsilosis. In words: Antifungal activity against Candida parapsilosis measured after 24 to 72 hrs. The format is functional. The following applies: Lodderomyces parapsilosis. The gist of the method:
(§4)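 Modified CLSI broth microdilution with inoculum per M27A3. Compounds were serially diluted 32 to 0.03 μg/mL. Media: C. neoformans in HEPES-buffered YNB without amino acids (pH 7.0, 2% glucose); Candida strains in YNB without ammonium sulfate or amino acids plus 1% asparagine (pH 7.0, 2% glucose); A. fumigatus in RPMI (pH 7.0, 2% glucose).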

Data set [9] concerns Pichia kudriavzevii. In words: Antifungal activity against Candida krusei 6258 assessed as FICI in presence of fluconazole. It is filed as functional. In short, it runs like this:
as §1

Data set [10] relates to Cryptococcus neoformans. The experiment in a line: Antifungal activity against Cryptococcus neoformans H99 measured after 24 to 72 hrs. The following applies: var grubii H99. It is filed as functional. In short, it runs like this: as §4
Data set [11] relates to Candida albicans. In words: Antifungal activity against Candida albicans assessed as FICI in presence of caspofungin. It is filed as functional. In short, it runs like this: as §1
The test system of data set [12] is Cryptococcus neoformans. In words: Fungicidal activity against Cryptococcus neoformans H99 measured up to 96 hrs by time-kill assay. The format is functional, organism-based. Conditions: var grubii H99. The gist of the method: as §3
The test system of data set [13] is Candida parapsilosis. In words: Antifungal activity against Candida parapsilosis assessed as FICI in presence of caspofungin. It is filed as functional. In short, it runs like this:
as §1

Data set [14] relates to Candida albicans. In words: Antifungal activity against Candida albicans assessed as FICI in presence of fluconazole. The format is functional. The gist of the method:
as §1

Data set [15] concerns Candida albicans. The experiment in a line: Antifungal activity against Candida albicans assessed as FICI in presence of itraconazole. The format is functional. In short, it runs like this:
as §1

Data set [16] relates to Candida albicans. The experiment in a line: Antifungal activity against Candida albicans measured after 24 to 72 hrs. The format is functional. The gist of the method: as §4
The subject of data set [17] is Pichia kudriavzevii. The experiment in a line: Antifungal activity against Candida krusei 6258 assessed as FICI in presence of caspofungin. The format is functional. In short, it runs like this: as §1
The test system of data set [18] is Pichia kudriavzevii. In words: Antifungal activity against Candida krusei measured after 24 to 72 hrs. The format is functional. In short, it runs like this:
(§5)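 MIC by modified CLSI broth microdilution. Candida strains grown in YNB without ammonium sulfate or amino acids with 1% asparagine, pH 7.0, 2% glucose. Inoculum per CLSI M27A3. Compound serially diluted 32 to 0.03 μg/mL. Incubation 37°C, 5% CO₂, 24–72 h, then OD450. MIC80 taken as the lowest concentration giving 80% growth inhibition versus untreated control.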

The test system of data set [19] is Pichia kudriavzevii. The experiment in a line: Antifungal activity against Candida krusei 6258 assessed as FICI in presence of itraconazole. The format is functional. In short, it runs like this:
as §1

The subject of data set [20] is Pichia kudriavzevii. In words: Antifungal activity against fluconazole-resistant Candida krusei assessed as FICI in presence of itraconazole. It is filed as functional. In short, it runs like this:
(§6)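 Checkerboard in 96-well plate. Test compound diluted 16 to 0.015 μg/mL (11 dilutions) against the partner drug in seven dilutions: fluconazole 12 to 0.19 μg/mL, caspofungin, itraconazole or voriconazole 8 to 0.007 μg/mL. Fractional inhibitory concentration index (FICI) calculated from the combinations.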

For data set [21], the system named is Pichia kudriavzevii. The experiment in a line: Antifungal activity against Candida krusei 6258 assessed as FICI in presence of voriconazole. It is filed as functional. In short, it runs like this: as §1
In data set [22] the test system is Candida parapsilosis. The experiment in a line: Antifungal activity against Candida parapsilosis assessed as FICI in presence of fluconazole. The format is functional. The gist of the method: as §1
The subject of data set [23] is Cryptococcus neoformans. The experiment in a line: Antifungal activity against Cryptococcus neoformans H99 assessed as FICI in presence of itraconazole. It is filed as functional, var grubii H99. The gist of the method: as §1
For data set [24], the system named is Pichia kudriavzevii. In words: Antifungal activity against fluconazole-resistant Candida krusei assessed as FICI in presence of voriconazole. It is filed as functional. The gist of the method: as §6
In data set [25] the test system is [Candida] auris. In words: Antifungal activity against Candida auris assessed as FICI in presence of voriconazole. The format is functional, Candidozyma auris. The gist of the method: as §1
The subject of data set [26] is [Candida] auris. In words: Antifungal activity against Candida auris assessed as FICI in presence of fluconazole. It is filed as functional, Candidozyma auris. In short, it runs like this:
as §1

Data set [27] concerns Candida albicans. In words: Antifungal activity against Candida albicans assessed as FICI in presence of voriconazole. It is filed as functional. In short, it runs like this: as §1
For data set [28], the system named is Cryptococcus neoformans. In words: Antifungal activity against Cryptococcus neoformans H99 assessed as FICI in presence of fluconazole. The format is functional, var grubii H99. The gist of the method: as §1
Data set [29] has as its system Aspergillus fumigatus. The experiment in a line: Antifungal activity against Aspergillus fumigatus measured after 24 to 72 hrs. The format is functional. In short, it runs like this: as §4
Data set [30] deals with Aspergillus fumigatus. The experiment in a line: Antifungal activity against Aspergillus fumigatus assessed as FICI in presence of itraconazole. It is filed as functional. In short, it runs like this: as §1
Data set [31] deals with Pichia kudriavzevii. In words: Antifungal activity against fluconazole-resistant Candida krusei assessed as FICI in presence of caspofungin. The format is functional. In short, it runs like this:
as §6

The test system of data set [32] is Aspergillus fumigatus. The experiment in a line: Antifungal activity against Aspergillus fumigatus assessed as FICI in presence of fluconazole. The format is functional. The gist of the method: as §1
Data set [33] in a line: Selectivity index, ratio of LD50 for human HepG2 cells to MIC80 for Cryptococcus neoformans H99. The format is toxicity. Conditions: read-out: Selectivity Index. The gist of the method:
(§7)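 SI = LD₅₀/MIC₈₀. Cytotoxicity: A549 or HepG2 cells (DMEM, 10% FBS, passage 7, 10⁵ cells/well) adhered 14 h, then exposed to 0.03–128 μg/mL for 24 or 48 h at 37°C, 5% CO₂; MTT 4 h, formazan dissolved in DMSO, read at 570 nm. MIC₈₀ against C. neoformans from broth microdilution in HEPES-buffered YNB, pH 7.0.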

The test system of data set [34] is Aspergillus fumigatus. The experiment in a line: Antifungal activity against Aspergillus fumigatus assessed as FICI in presence of voriconazole. The format is functional. The gist of the method: as §1
The nature of data set [35]: Selectivity index, ratio of LD50 for human A549 cells to MIC80 for Cryptococcus neoformans H99. It is filed as toxicity. Conditions: read-out: Selectivity Index. In short, it runs like this:
as §7

Data set [36] relates to Pichia kudriavzevii. The experiment in a line: Antifungal activity against multi-drug resistant Candida krusei measured after 24 to 72 hrs. The format is functional. In short, it runs like this:
as §5

Data set [37] concerns Cryptococcus neoformans. The experiment in a line: Antifungal activity against Cryptococcus neoformans H99 assessed as FICI in presence of amphotericin B. It is filed as functional, var grubii H99. The gist of the method:
as §1

Data set [38] relates to [Candida] auris. In words: Antifungal activity against Candida auris assessed as FICI in presence of caspofungin. It is filed as functional, Candidozyma auris. In short, it runs like this: as §1
The subject of data set [39] is HepG2. The experiment in a line: Cytotoxicity against human HepG2 cells after 24 to 48 hrs by MTT assay. Conditions: read-out: LD50 (the source's name). The format is functional. In short, it runs like this: as §2
Data set [40] concerns [Candida] auris. In words: Antifungal activity against Candida auris measured after 24 to 72 hrs. The format is functional. The following applies: Candidozyma auris. The gist of the method:
as §4

Take `O=C(N/N=C/c1cc(Br)cc(Br)c1O)c1ccc(Br)cc1`: the outcome in data set [1] was Active.
In the case of `O=C(N/N=C/c1cc(Br)cc(Br)c1O)c1ccc(Br)c(Br)c1`, the “fractional inhibitory concentration index (FICI)” value is 2.007 in [2]; 1.03 in [3]; 0.247 in data set [5]; 1.12 in [6]; 1 in [9]; 0.5 in data set [11]. The “fractional inhibitory concentration index (FICI)” value in data set [13] was found to be 1.001; in [14], 0.563; in data set [15], 0.37; in [17] it was 0.125; in data set [19] it was 0.153; in data set [20] it was 0.528. The “fractional inhibitory concentration index (FICI)” value in data set [21] was 0.254; in [22], 2.015; in data set [23], 0.247; in [24], 0.31; in data set [25], 1.001; in data set [26], 1.001. Also, the “fractional inhibitory concentration index (FICI)” value in data set [27] worked out at 0.271; in data set [28] it was 0.237; in data set [30], 0.281; in data set [31], 0.121; in [32] it was 2; in data set [34], 1.031. Moreover, the figures for the “fractional inhibitory concentration index (FICI)” value in [37] and in data set [38] were 0.247 and 0.501, respectively. In addition, the CC50 in data set [4] and in data set [39] was 64 µg/mL (≈ 115 µM) each time. The compound also returned an MFC100 in [7] of 0.12 µg/mL (≈ 0.216 µM). Besides, the MIC80 (commonly the lowest concentration that inhibits either 80% of growth or 80% of the strains tested, depending on the study) is 16 µg/mL (≈ 28.8 µM) in data set [8]; 0.06 µg/mL (≈ 0.108 µM) in data set [10]; more than 16 µg/mL in [16]; more than 16 µg/mL in data set [18]; more than 16 µg/mL in [29]; 4 µg/mL (≈ 7.2 µM) in [36]. For the same compound, the MIC80 in [40] was found to be 16 µg/mL (≈ 28.8 µM). Further, the Activity result in [12] was “Dose-dependent effect”. Further, the selectivity ratio in data set [33] and in data set [35] was 1070 in each case.
